Measured values reported in ChEMBL document CHEMBL3600328, “Bayesian models trained with HTS data for predicting β-haematin inhibition and in vitro antimalarial activity” (Bioorg Med Chem, 2015).

Tests used:
Plasmodium falciparum = assay: Antimalarial activity against CQ-sensitive Plasmodium falciparum NF54 assessed as inhibition of parasite growth; type: functional, organism-based
[1] = Inhibition of beta-hematin formation; type: physicochemical
How it was run: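 NP-40 detergent-mediated β-haematin formation assay, run per an earlier-published protocol.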

IC50 [1] | Compound | IC50 (Plasmodium falciparum)
22 µM | COc1cc(-c2nc3cc([N+](=O)[O-])ccc3[nH]2)ccc1O | > 10 µM
85 µM | Nc1cc(O)c2ccccc2n1 | > 10 µM
46 µM | O=C(O)c1cc(-c2ccc(-c3ccccc3)cc2)nc2ccccc12 | > 10 µM
88 µM | Cc1ccc(C(=O)C2=C(O)C(=O)N(Cc3cccnc3)[C@H]2c2ccc(Cl)c(Cl)c2)o1 | > 10 µM
26 µM | CN(C)CCNc1cc(-c2ccc3ccccc3c2)nc2ccccc12 | 0.079 µM

Compound | IC50 [1] | IC50 (Plasmodium falciparum)
C=C[C@H]1CN2CC[C@@H]1C[C@@H]2Cc1ccnc2ccccc12 | 66 µM | 0.082 µM
